Assay results published in ChEMBL document CHEMBL1142063, “Synthesis of omeprazole analogues and evaluation of these as potential inhibitors of the multidrug efflux pump NorA of Staphylococcus aureus” (2007).
Active and inactive are the calls of the source. The rule behind the calls is not given here.

How the values were obtained:
[1] = tested on: Staphylococcus aureus; test: Increase in 5 ug sparfloxacin antibacterial activity against Staphylococcus aureus SA1199B mutant overexpressing NorA at 128 ug/ml by disk diffusion method; format: functional
How it was run: (§1)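 Agar diffusion on Mueller-Hinton agar (adjusted to 20 μg/ml Ca²⁺ and 10 μg/ml Mg²⁺), used plain or with the efflux inhibitor incorporated at the stated concentration. Disks were 5 μg for the fluoroquinolones and 30 μg for chloramphenicol. Plates were incubated overnight at 37°C, and inhibition zone diameters were measured. Values are means of at least three independent experiments.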

[2] = tested on: Staphylococcus aureus; test: Increase in 5 ug moxifloxacin antibacterial activity against Staphylococcus aureus SA1199B mutant overexpressing NorA at 128 ug/ml by disk diffusion method; format: functional; how it was run: as §1
[3] = tested on: Staphylococcus aureus; test: Increase in 30 ug chloramphenicol antibacterial activity against Staphylococcus aureus SA1199B mutant overexpressing NorA at 128 ug/ml by disk diffusion method; format: functional; how it was run: as §1
[4] = tested on: Staphylococcus aureus; test: Antibacterial activity against Staphylococcus aureus; format: functional
How it was run: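 Tube broth dilution MIC against SA-1199 and NorA-overproducing SA-1199B in Mueller-Hinton broth with 20 μg/ml Ca²⁺ and 10 μg/ml Mg²⁺. Inoculum was a 4–5 h 37°C culture diluted 1/10 (≈10⁶ CFU/ml). Compound range was 512 to 1 μg/ml, dissolved in DMSO (final ≤4%).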

[5] = tested on: Staphylococcus aureus; test: Increase in 2 ug/ml Norfloxacin antibacterial activity against wild type Staphylococcus aureus SA1199 at 128 ug/ml by checker board method; format: functional
[6] = tested on: Staphylococcus aureus; test: Increase in 64 ug/ml Norfloxacin antibacterial activity against Staphylococcus aureus SA1199B mutant overexpressing NorA at 128 ug/ml by checker board method; format: functional
[7] = tested on: Staphylococcus aureus; test: Increase in 16 ug/ml Norfloxacin accumulation in wild type Staphylococcus aureus SA1199 at 128 ug/ml after 20 mins; format: functional
How it was run: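 Mid-exponential SA-1199 cells were washed and resuspended in 50 mM sodium phosphate, pH 7.0. They were exposed at time zero to norfloxacin at one-quarter MIC, alone or with EPI at 128 μg/ml. At 5–20 min, cells were spun through silicone-paraffin oil into orthophosphoric acid. Lysate norfloxacin was measured by C18 HPLC with fluorescence detection (ex 240, em 280 nm) and normalized to BCA protein (ng/mg). Triplicate experiments, mean reported.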

[8] = tested on: Staphylococcus aureus; test: Increase in 16 ug/ml Norfloxacin accumulation in Staphylococcus aureus SA1199B mutant overexpressing NorA measured per mg of cell protein at 128 ug/ml after 5 mins; format: functional, organism-based
How it was run: (§2)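 SA-1199B was grown to mid-exponential phase in MH broth (4–5 h, 37°C, shaken), then washed and resuspended in 50 mM sodium phosphate, pH 7.0. Cells got norfloxacin at one-quarter MIC, alone or with inhibitor at 128 μg/ml. At 5–20 min, cells were spun through silicone-paraffin oil into orthophosphoric acid. Norfloxacin was measured by HPLC fluorescence (ex 240/[…]) as ng/mg BCA protein. Means of triplicate experiments.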

[9] = tested on: Staphylococcus aureus; test: Increase in 5 ug Norfloxacin antibacterial activity against Staphylococcus aureus SA1199B mutant overexpressing NorA at 128 ug/ml by disk diffusion method; format: functional; how it was run: as §1
[10] = tested on: Staphylococcus aureus; test: Increase in 5 ug ciprofloxacin antibacterial activity against Staphylococcus aureus SA1199B mutant overexpressing NorA at 128 ug/ml by disk diffusion method; format: functional; how it was run: as §1
[11] = tested on: Staphylococcus aureus; test: Increase in 5 ug ofloxacin antibacterial activity against Staphylococcus aureus SA1199B mutant overexpressing NorA at 128 ug/ml by disk diffusion method; format: functional; how it was run: as §1
[12] = tested on: Staphylococcus aureus; test: Increase in 5 ug levofloxacin antibacterial activity against Staphylococcus aureus SA1199B mutant overexpressing NorA at 128 ug/ml by disk diffusion method; format: functional; how it was run: as §1
[13] = tested on: Staphylococcus aureus; test: Increase in 16 ug/ml Norfloxacin accumulation in Staphylococcus aureus SA1199B mutant overexpressing NorA measured per milligram of cell protein at 128 ug/ml after 20 mins; format: functional, organism-based; how it was run: as §2
[14] = tested on: Staphylococcus aureus; test: Increase in 16 ug/ml Norfloxacin accumulation in Staphylococcus aureus SA1199B mutant overexpressing NorA at 128 ug/ml after 20 mins; format: functional; how it was run: as §2
[15] = tested on: Staphylococcus aureus; test: Increase in 16 ug/ml Norfloxacin antibacterial activity against Staphylococcus aureus SA1199B mutant overexpressing NorA at 128 ug/ml after 24 hrs by time-kill curve method; format: functional, organism-based
How it was run: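 Log-phase SA-1199B inoculum at 10⁶ CFU/ml in MH broth with norfloxacin 16 μg/ml plus inhibitor 128 μg/ml, 37°C. Viable counts were taken by dilution plating in triplicate on MH agar at 0, 2, 4, 8 and 24 h. Results are expressed as log percentage survival, means of three experiments. Sensitivity limit was 1 log₁₀ CFU/ml.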

[16] = tested on: Staphylococcus aureus; test: Antibacterial activity against Staphylococcus aureus SA1199 at 5 ug by disk diffusion method; settings: read-out: IZ
[17] = tested on: Staphylococcus aureus; test: Increase in 5 ug levofloxacin antibacterial activity against Staphylococcus aureus SA1199B mutant overexpressing NorA at 32 ug/ml by disk diffusion method; format: functional; how it was run: as §1
[18] = tested on: Staphylococcus aureus; test: Increase in 5 ug levofloxacin antibacterial activity against Staphylococcus aureus SA1199B mutant overexpressing NorA at 16 ug/ml by disk diffusion method; format: functional; how it was run: as §1
[19] = tested on: Staphylococcus aureus; test: Increase in 5 ug ofloxacin antibacterial activity against Staphylococcus aureus SA1199B mutant overexpressing NorA at 32 ug/ml by disk diffusion method; format: functional; how it was run: as §1
[20] = tested on: Staphylococcus aureus; test: Increase in 5 ug levofloxacin antibacterial activity against Staphylococcus aureus SA1199B mutant overexpressing NorA at 64 ug/ml by disk diffusion method; format: functional; how it was run: as §1
[21] = tested on: Staphylococcus aureus; test: Increase in 5 ug sparfloxacin antibacterial activity against Staphylococcus aureus SA1199B mutant overexpressing NorA at 64 ug/ml by disk diffusion method; format: functional; how it was run: as §1
[22] = tested on: Staphylococcus aureus; test: Increase in 5 ug sparfloxacin antibacterial activity against Staphylococcus aureus SA1199B mutant overexpressing NorA at 32 ug/ml by disk diffusion method; format: functional; how it was run: as §1
[23] = tested on: Staphylococcus aureus; test: Increase in 5 ug sparfloxacin antibacterial activity against Staphylococcus aureus SA1199B mutant overexpressing NorA at 16 ug/ml by disk diffusion method; format: functional; how it was run: as §1
[24] = tested on: Staphylococcus aureus; test: Increase in 5 ug moxifloxacin antibacterial activity against Staphylococcus aureus SA1199B mutant overexpressing NorA at 64 ug/ml by disk diffusion method; format: functional; how it was run: as §1
[25] = tested on: Staphylococcus aureus; test: Increase in 5 ug moxifloxacin antibacterial activity against Staphylococcus aureus SA1199B mutant overexpressing NorA at 32 ug/ml by disk diffusion method; format: functional; how it was run: as §1
[26] = tested on: Staphylococcus aureus; test: Increase in 5 ug moxifloxacin antibacterial activity against Staphylococcus aureus SA1199B mutant overexpressing NorA at 16 ug/ml by disk diffusion method; format: functional; how it was run: as §1
[27] = tested on: Staphylococcus aureus; test: Increase in 30 ug chloramphenicol antibacterial activity against Staphylococcus aureus SA1199B mutant overexpressing NorA at 64 ug/ml by disk diffusion method; format: functional; how it was run: as §1
[28] = tested on: Staphylococcus aureus; test: Increase in 30 ug chloramphenicol antibacterial activity against Staphylococcus aureus SA1199B mutant overexpressing NorA at 32 ug/ml by disk diffusion method; format: functional; how it was run: as §1
[29] = tested on: Staphylococcus aureus; test: Increase in 30 ug chloramphenicol antibacterial activity against Staphylococcus aureus SA1199B mutant overexpressing NorA at 16 ug/ml by disk diffusion method; format: functional; how it was run: as §1
[30] = tested on: Staphylococcus aureus; test: Increase in 5 ug Norfloxacin antibacterial activity against Staphylococcus aureus SA1199B mutant overexpressing NorA at 64 ug/ml by disk diffusion method; format: functional; how it was run: as §1
[31] = tested on: Staphylococcus aureus; test: Increase in 5 ug Norfloxacin antibacterial activity against Staphylococcus aureus SA1199B mutant overexpressing NorA at 32 ug/ml by disk diffusion method; format: functional; how it was run: as §1
[32] = tested on: Staphylococcus aureus; test: Increase in 5 ug Norfloxacin antibacterial activity against Staphylococcus aureus SA1199B mutant overexpressing NorA at 16 ug/ml by disk diffusion method; format: functional; how it was run: as §1
[33] = tested on: Staphylococcus aureus; test: Increase in 5 ug ciprofloxacin antibacterial activity against Staphylococcus aureus SA1199B mutant overexpressing NorA at 64 ug/ml by disk diffusion method; format: functional; how it was run: as §1
[34] = tested on: Staphylococcus aureus; test: Increase in 5 ug ciprofloxacin antibacterial activity against Staphylococcus aureus SA1199B mutant overexpressing NorA at 32 ug/ml by disk diffusion method; format: functional; how it was run: as §1
[35] = tested on: Staphylococcus aureus; test: Increase in 5 ug ciprofloxacin antibacterial activity against Staphylococcus aureus SA1199B mutant overexpressing NorA at 16 ug/ml by disk diffusion method; format: functional; how it was run: as §1
[36] = tested on: Staphylococcus aureus; test: Increase in 5 ug ofloxacin antibacterial activity against Staphylococcus aureus SA1199B mutant overexpressing NorA at 64 ug/ml by disk diffusion method; format: functional; how it was run: as §1
[37] = tested on: Staphylococcus aureus; test: Increase in 5 ug ofloxacin antibacterial activity against Staphylococcus aureus SA1199B mutant overexpressing NorA at 16 ug/ml by disk diffusion method; format: functional; how it was run: as §1

With `COc1ccc2[nH]c([S+]([O-])Cc3nc4cc(Cl)ccc4n4cccc34)nc2c1` (stereo unspecified) the “inhibition zone (IZ)” value [1] was 28 mm, the “inhibition zone (IZ)” value [2] was 28 mm and the “inhibition zone (IZ)” value [3] was 27 mm. It also gave an MIC [4] greater than 512 µg/mL, an MIC [5] of 1 µg/mL and an MIC [6] of 4 µg/mL. The Activity [7] was 10%, the Drug uptake [8] was 270 ng/mg and the “inhibition zone (IZ)” value [9] was 18 mm. For the same compound, the “inhibition zone (IZ)” value [10] was 25 mm, the “inhibition zone (IZ)” value [11] was 26 mm and the “inhibition zone (IZ)” value [12] was 27 mm. The Drug uptake [13] was 400 ng/mg, the Activity [14] was 40% and the Activity [15] was “Active”.

For `C[C@H]1COc2c(N3CCN(C)CC3)c(F)cc3c(=O)c(C(=O)O)cn1c23` [LEVOFLOXACIN], the zone of inhibition at 5 µg/disc [16] was 30 mm.

For `COc1ccc2[nH]c([S+]([O-])Cc3ncc(C)c(OC)c3C)nc2c1` (stereo unspecified) [OMEPRAZOLE], the “inhibition zone (IZ)” value [17] was 21 mm, the “inhibition zone (IZ)” value [18] was 21 mm and the “inhibition zone (IZ)” value [1] was 28 mm. For the same compound, the “inhibition zone (IZ)” value [2] was 30 mm, the “inhibition zone (IZ)” value [19] was 18 mm and the “inhibition zone (IZ)” value [20] was 23 mm. For the same compound, the “inhibition zone (IZ)” value [21] was 27 mm, the “inhibition zone (IZ)” value [22] was 27 mm and the “inhibition zone (IZ)” value [23] was 26 mm. For the same compound, the “inhibition zone (IZ)” value [24] was 29 mm, the “inhibition zone (IZ)” value [25] was 27 mm and the “inhibition zone (IZ)” value [26] was 27 mm. For the same compound, the “inhibition zone (IZ)” value [3] was 25 mm, the “inhibition zone (IZ)” value [27] was 24 mm and the “inhibition zone (IZ)” value [28] was 24 mm. The “inhibition zone (IZ)” value [29] was 24 mm, the MIC [4] was greater than 512 µg/mL and the MIC [5] was 1 µg/mL. The MIC [6] was 8 µg/mL, the Activity [7] was 10% and the Drug uptake [8] was 270 ng/mg. For the same compound, the “inhibition zone (IZ)” value [9] was 14 mm, the “inhibition zone (IZ)” value [30] was 12 mm and the “inhibition zone (IZ)” value [31] was 6 mm. For the same compound, the “inhibition zone (IZ)” value [32] was 6 mm, the “inhibition zone (IZ)” value [10] was 22 mm and the “inhibition zone (IZ)” value [33] was 19 mm. The “inhibition zone (IZ)” value [34] was 15 mm, the “inhibition zone (IZ)” value [35] was 13 mm and the “inhibition zone (IZ)” value [11] was 23 mm. For the same compound, the “inhibition zone (IZ)” value [36] was 20 mm, the “inhibition zone (IZ)” value [37] was 18 mm and the “inhibition zone (IZ)” value [12] was 25 mm. For the same compound, the Drug uptake [13] was 400 ng/mg and the Activity [14] was 40%.
